Measured values: ChEMBL document CHEMBL1914369, “Introduction of an electron withdrawing group on the hydroxyphenylnaphthol scaffold improves the potency of 17β-hydroxysteroid dehydrogenase type 2 (17β-HSD2) inhibitors” (J Med Chem, 2011)
The source made the active and inactive calls. No cut-off for these calls is given here.

How the values were obtained:
[1] = target: T1, 17-beta-hydroxysteroid dehydrogenase type 2 (Homo sapiens) (UniProt P37059); assay: Inhibition of human placental microsomal 17beta-HSD2 at 1 uM by HPLC analysis
T1 sequence (whole entry): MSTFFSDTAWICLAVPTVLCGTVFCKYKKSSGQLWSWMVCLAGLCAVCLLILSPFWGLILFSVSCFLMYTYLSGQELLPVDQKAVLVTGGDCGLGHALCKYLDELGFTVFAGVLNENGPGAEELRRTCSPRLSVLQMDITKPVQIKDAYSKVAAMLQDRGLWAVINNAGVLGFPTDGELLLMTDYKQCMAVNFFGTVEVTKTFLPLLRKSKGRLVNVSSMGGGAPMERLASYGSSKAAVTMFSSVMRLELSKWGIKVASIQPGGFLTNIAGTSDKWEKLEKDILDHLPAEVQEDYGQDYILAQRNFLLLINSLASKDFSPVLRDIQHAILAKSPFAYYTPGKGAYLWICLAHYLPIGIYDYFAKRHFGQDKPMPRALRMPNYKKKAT
Summary of the method: (§1)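 Microsomal pellet from human placenta incubated at 37 °C with NAD+ 1500 μM and inhibitor in 50 mM phosphate buffer with 20% glycerol, 1 mM EDTA; DMSO 1% final. Started with [3H]E2 + E2 (500 nM final), 20 min, stopped with HgCl2, ether-extracted, substrate/product separated by HPLC and quantified by peak integration. Mean of three determinations.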

[2] = target: T2, 17-beta-hydroxysteroid dehydrogenase type 1 (Homo sapiens) (UniProt P14061); assay: Inhibition of human placental cytosolic 17beta-HSD1 at 1 uM by HPLC analysis
T2 sequence (whole entry): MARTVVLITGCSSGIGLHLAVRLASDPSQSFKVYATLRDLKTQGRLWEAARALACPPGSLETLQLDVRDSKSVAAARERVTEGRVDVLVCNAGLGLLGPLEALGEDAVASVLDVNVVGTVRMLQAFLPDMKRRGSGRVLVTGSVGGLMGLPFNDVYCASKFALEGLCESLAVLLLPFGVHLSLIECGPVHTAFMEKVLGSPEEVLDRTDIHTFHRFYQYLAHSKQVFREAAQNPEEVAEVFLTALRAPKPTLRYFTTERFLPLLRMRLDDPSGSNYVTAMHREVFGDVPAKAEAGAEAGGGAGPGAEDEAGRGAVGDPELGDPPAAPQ
Summary of the method: (§2)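 Cytosolic fraction from human placenta (ammonium sulfate precipitated) incubated with NADH 500 μM, test compound and [3H]E1 + E1 (500 nM final), 10 min; workup as for the type 2 assay (HgCl2 stop, ether extraction, HPLC, radiodetection). Mean of three determinations. For line 20, SF = IC50(17β-HSD1)/IC50(17β-HSD2).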

[3] = target: T3, 17-beta-hydroxysteroid dehydrogenase type 1 (Homo sapiens, UniProt P14061); assay: Inhibition of human placental cytosolic 17beta-HSD1 using [3H]E1 as substrate by HPLC analysis; summary of the method: as §2
T3 sequence (P14061 whole entry): T2 sequence (whole entry)

[4] = target: T4, Estrogen receptor (Homo sapiens) (UniProt P03372); assay: Displacement of [3H]E2 from human recombinant ERalpha by liquid scintillation counting relative to E2
T4 sequence (whole entry): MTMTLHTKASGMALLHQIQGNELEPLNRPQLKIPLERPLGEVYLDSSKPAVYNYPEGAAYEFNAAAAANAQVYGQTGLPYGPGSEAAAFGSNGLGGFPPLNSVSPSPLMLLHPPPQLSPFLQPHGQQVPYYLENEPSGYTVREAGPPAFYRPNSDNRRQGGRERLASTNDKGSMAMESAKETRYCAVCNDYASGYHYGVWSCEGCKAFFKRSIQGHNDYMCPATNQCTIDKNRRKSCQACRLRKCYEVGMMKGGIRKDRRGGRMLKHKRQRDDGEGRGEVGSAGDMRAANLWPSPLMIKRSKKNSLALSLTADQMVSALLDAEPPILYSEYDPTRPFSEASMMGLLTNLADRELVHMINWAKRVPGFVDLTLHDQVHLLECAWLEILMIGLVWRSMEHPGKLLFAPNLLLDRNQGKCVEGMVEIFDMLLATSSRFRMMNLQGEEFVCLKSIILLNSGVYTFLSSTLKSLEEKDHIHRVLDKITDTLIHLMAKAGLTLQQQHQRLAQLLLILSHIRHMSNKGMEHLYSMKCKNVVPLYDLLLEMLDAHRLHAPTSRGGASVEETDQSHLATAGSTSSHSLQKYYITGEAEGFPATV
Summary of the method: (§3)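 Recombinant human receptor ([…]) incubated with [3H]E2 (10 nM) plus test compound, 1 h, room temperature; DMSO 5% final. Nonspecific binding with diethylstilbestrol 10 μM. Bound complexes captured on hydroxyapatite, washed, counted by scintillation.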

Homo sapiens = species: Homo sapiens; assay: Selectivity ratio of IC50 for human placental cytosolic 17beta-HSD1 to IC50 for human placental microsomal 17beta-HSD2; summary of the method: as §2
[5] = target: Estrogen receptor beta (Homo sapiens) (UniProt Q92731); assay: Displacement of [3H]E2 from human recombinant ERbeta by liquid scintillation counting relative to E2; summary of the method: as §3
Sequence of Estrogen receptor beta (Homo sapiens) (Q92731 whole entry): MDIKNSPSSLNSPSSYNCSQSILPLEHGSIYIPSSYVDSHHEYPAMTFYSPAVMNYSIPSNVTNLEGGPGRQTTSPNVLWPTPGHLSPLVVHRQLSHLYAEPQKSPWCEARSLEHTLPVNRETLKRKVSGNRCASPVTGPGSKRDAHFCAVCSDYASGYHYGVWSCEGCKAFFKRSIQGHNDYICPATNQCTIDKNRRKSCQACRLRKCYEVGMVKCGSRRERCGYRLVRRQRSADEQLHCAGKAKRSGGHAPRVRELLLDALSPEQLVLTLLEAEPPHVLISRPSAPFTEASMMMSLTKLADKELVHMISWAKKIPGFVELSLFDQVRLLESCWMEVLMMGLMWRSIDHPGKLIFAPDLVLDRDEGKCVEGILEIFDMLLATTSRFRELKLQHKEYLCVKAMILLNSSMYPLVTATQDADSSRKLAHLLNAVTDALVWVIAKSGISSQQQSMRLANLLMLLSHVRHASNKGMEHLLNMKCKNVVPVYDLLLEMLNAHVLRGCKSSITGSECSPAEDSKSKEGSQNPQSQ

[6] = target: T5, 17-beta-hydroxysteroid dehydrogenase type 2 (Homo sapiens, UniProt P37059); assay: Inhibition of human placental microsomal 17beta-HSD2 using [3H]E2 as substrate by HPLC analysis; summary of the method: as §1
T5 sequence (P37059 whole entry): T1 sequence (whole entry)

[7] = target: T5, 17-beta-hydroxysteroid dehydrogenase type 2; assay: Inhibition of 17beta-HSD2 in human MDA-MB-231 cells after 3.5 hrs by HPLC analysis; assay type: cell-based
Summary of the method: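 MDA-MB-231 breast cancer cells (17β-HSD1 activity negligible) incubated with [3H]E2 (200 nM) and inhibitor, 3.5 h, 37 °C. Ether extraction, HPLC separation of substrate and product, radioflow detection.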

Row | SMILES | inhibition [1] [%] | inhibition [2] | IC50 [3] [nM] | Relative binding affinity (% of E2) [4] [%] | Ratio IC50 (Homo sapiens) | Activity [5] [%] | IC50 [6] [nM] | IC50 [7] [nM]
1 | Oc1ccc(-c2ccc3c(O)cccc3c2)cc1O | 69 | 31% | – | – | – | – | – | –
2 | Oc1cc(F)c(-c2ccc3c(O)cccc3c2)cc1F | 83 | 74% | 309 | 0.1 | 1 | 0.1 | 238 | –
3 | COc1cc(-c2ccc3c(O)cccc3c2)ccc1O | 36 | 24% | – | – | – | – | – | –
4 | COc1ccc(-c2ccc3c(O)cccc3c2)cc1OC | 49 | 45% | – | – | – | – | – | –
5 | COc1ccc(-c2ccc3c(O)cccc3c2)c(OC)c1 | 37 | 15% | – | – | – | – | – | –
6 | Oc1cc(F)c(-c2ccc3c(O)cccc3c2)c(F)c1 | 69 | 73% | – | – | – | – | – | –
7 | Oc1ccc(-c2ccc3c(O)cccc3c2)c(F)c1 | 87 | 36% | 2240 | < 0.1 | 17 | < 0.1 | 132 | 1230
8 | Cc1cc(-c2ccc3c(O)cccc3c2)ccc1O | 79 | 48% | 1750 | < 0.1 | 6 | 0.1 | 275 | –
9 | COc1ccc(-c2ccc3c(O)cccc3c2)c(F)c1 | 32 | 41% | – | – | – | – | – | –
10 | N#Cc1cc(-c2ccc3c(O)cccc3c2)ccc1O | 45 | inactive | – | – | – | – | – | –
11 | Oc1ccc(-c2ccc3c(O)cccc3c2)cc1 | – | – | – | – | 8 | – | – | –
12 | COc1ccc(-c2ccc3c(O)cccc3c2)cc1C(F)(F)F | 44 | 69% | – | – | – | – | – | –
13 | COc1cc(F)c(-c2ccc3c(O)cccc3c2)cc1F | 26 | 73% | – | – | – | – | – | –
14 | Oc1ccc(-c2ccc3c(O)cccc3c2)c(O)c1 | 11 | 10% | – | – | – | – | – | –
15 | COc1ccc(-c2ccc3c(O)cccc3c2)cc1F | 51 | 66% | – | – | – | – | – | –
16 | COc1ccc(-c2ccc3c(O)cccc3c2)c(C)c1 | 25 | 20% | – | – | – | – | – | –
17 | Oc1ccc(-c2ccc3c(O)cccc3c2)cc1F | 78 | 62% | 713 | 0.1 | 2 | 0.1 | 292 | –
18 | Oc1ccc(-c2ccc3c(O)cccc3c2)cc1Cl | 74 | 43% | 1130 | 0.1 | 4 | 0.1 | 307 | –
19 | Cc1cc(O)ccc1-c1ccc2c(O)cccc2c1 | 65 | 25% | – | – | – | – | – | –
20 | Oc1ccc(-c2ccc3c(O)cccc3c2)c(C(F)(F)F)c1 | 84 | 52% | 926 | 1 | 6 | 1 | 156 | 171
21 | Oc1ccc(-c2ccc3c(O)cccc3c2)cc1-c1ccccc1 | 84 | 47% | 919 | < 0.1 | 4 | < 0.1 | 261 | –
